# Test results reported in ChEMBL document CHEMBL4261518, “Side chain-functionalized aniline-derived ursolic acid derivatives as multidrug resistance reversers that block the nuclear factor-kappa B (NF-κB) pathway and cell proliferation” (Medchemcomm, 2017).
# The source made the active and inactive calls. The calls are words filed in the database; no cut-off is given here.
# Key:
# [1] = tested on: HepG2; experiment: Cytotoxicity against human HepG2 cells after 48 hrs by MTT assay; type: functional, cell-based; settings: HepG2, 48 h
# Outline: (§1)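 Cells grown overnight in DMEM + 10% FBS at 37 °C under 5% CO2, then given a range of compound concentrations for 48 h. MTT added for about 4 h, medium replaced by DMSO, absorbance read at 570/630 nm. IC50 reported as mean ± SD of five independent experiments.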
# [2] = tested on: NCI-H460; experiment: Cytotoxicity against human NCI-H460 cells harboring pNF-kB-Luc assessed as reduction in cell viability after 7 hrs by MTT assay relative to control; set-up: concentration or dose not given beside the values; settings: nci-h460, 7 h
# [3] = Resistant factor, ratio of IC50 for human NCI-H460/DOX cells to IC50 for human NCI-H460 cells; type: functional
# [4] = tested on: L02; experiment: Cytotoxicity against human HL7702 cells after 48 hrs by MTT assay; type: cell-based; settings: L02, 48 h; outline: as §1
# [5] = tested on: A549; experiment: Cytotoxicity against human A549 cells after 48 hrs by MTT assay; type: functional, cell-based; settings: A549, 48 h; outline: as §1
# [6] = tested on: MGC-803; experiment: Cytotoxicity against human MGC803 cells after 48 hrs by MTT assay; type: functional, cell-based; settings: MGC-803, 48 h; outline: as §1
# [7] = Cytotoxicity against human SPCA2 cells after 48 hrs by MTT assay; type: functional, cell-based; settings: SPCA2, 48 h; outline: as §1
# [8] = Cytotoxicity against human NCI-H460/DOX cells after 48 hrs by MTT assay; type: functional, cell-based; settings: NCI-H460, 48 h; outline: as §1
# [9] = tested on: T-24; experiment: Cytotoxicity against human T24 cells after 48 hrs by MTT assay; type: functional, cell-based; settings: T-24, 48 h; outline: as §1
# [10] = Cytotoxicity against human HepG2/DOX cells after 48 hrs by MTT assay; type: functional, cell-based; outline: as §1
# [11] = Resistant factor, ratio of IC50 for human HepG2/DOX cells to IC50 for human HepG2 cells; type: functional
# [12] = tested on: NCI-H460; experiment: Cytotoxicity against human NCI-H460 cells after 48 hrs by MTT assay; type: functional, cell-based; settings: NCI-H460, 48 h; outline: as §1
# [13] = Inhibition of TNFalpha-induced NF-kB (unknown origin) activation expressed in human NCI-H460 cells after 7 hrs by luciferase reporter gene assay; type: cell-based; settings: NCI-H460, 7 h
# Outline: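 NCI-H460 cells transiently co-transfected with pNF-κB-Luc reporter and pSV-β-galactosidase internal control by lipofectamine. Medium changed after 6 h, then 6 h further culture. TNF-α (15 ng ml–1) plus compound given together for 7 h. Luciferase ratio to TNF-α-only cells, corrected for non-TNF background and viability. IC50 from sigmoidal variable-slope fit.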
# [14] = tested on: NCI-H460; experiment: Induction of ROS generation in human NCI-H460 cells at 10 uM after 24 hrs by DCF-DA staining based flow cytometry (reference value: 12.9%); type: functional
# [15] = tested on: NCI-H460; experiment: Inhibition of TNFalpha-induced NF-kB protein expression in human NCI-H460 cells by Western blot analysis; type: functional, cell-based
# Outline: (§2)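 TNF-α-stimulated NCI-H460 cells treated with compound, lysed in ice-cold RIPA with protease and phosphatase inhibitors, protein measured by Bradford. Equal protein run on 12% SDS-PAGE, transferred to PVDF. Probed overnight at 4 °C for TAK1, TAB1, IKKα, p-IKKα/β or NF-κB p65, then HRP secondary (1:2000), chemiluminescence, β-actin loading control. Three separate experiments.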
# [16] = tested on: NCI-H460; experiment: Induction of ROS generation in human NCI-H460 cells at 10 uM after 24 hrs by DCF-DA staining based flow cytometry relative to control; type: functional
# [17] = tested on: NCI-H460; experiment: Inhibition of TNFalpha-induced TAK1 protein expression in human NCI-H460 cells by Western blot analysis; type: functional, cell-based; outline: as §2
# [18] = tested on: NCI-H460; experiment: Cell cycle arrest in human NCI-H460 cells assessed as accumulation at S-phase at 5 uM after 24 to 48 hrs by propidium iodide staining based flow cytometry (reference value: 54.36%); type: functional
# [19] = tested on: NCI-H460; experiment: Inhibition of TNFalpha-induced IKKalpha protein expression in human NCI-H460 cells at 5 to 10 uM by Western blot analysis; type: functional, cell-based; outline: as §2
# [20] = tested on: NCI-H460; experiment: Induction of ROS generation in human NCI-H460 cells at 5 uM after 24 hrs by DCF-DA staining based flow cytometry (reference value: 12.9%); type: functional
# [21] = tested on: NCI-H460; experiment: Induction of apoptosis in human NCI-H460 cells assessed as nuclear condensation after 24 hrs by Hoechst 33258 staining based fluorescence microscopic method; type: functional, cell-based
# Outline: (§3)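 NCI-H460 cells (2 × 10^6) in six-well plates exposed to 5 or 10 μM for 24 h. Fixed 10 min in 4% paraformaldehyde, washed in cold PBS, stained with Hoechst 33258 for 5 min in the dark. Viewed by fluorescence microscopy at ex 350/em 460 nm; brightly stained condensed nuclei scored as apoptotic.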
# [22] = tested on: NCI-H460; experiment: Induction of apoptosis in human NCI-H460 cells assessed as early apoptotic cells at 5 uM after 24 hrs by propidium iodide/Annexin V-FITC staining based flow cytometry (reference value: 2.79%); type: functional
# [23] = tested on: NCI-H460; experiment: Induction of apoptosis in human NCI-H460 cells assessed as live cells at 10 uM after 24 hrs by propidium iodide/Annexin V-FITC staining based flow cytometry (reference value: 89%); type: functional
# [24] = tested on: NCI-H460; experiment: Induction of apoptosis in human NCI-H460 cells assessed as late apoptotic cells at 10 uM after 24 hrs by propidium iodide/Annexin V-FITC staining based flow cytometry (reference value: 5.4%); type: functional
# [25] = target: Inhibitor of NF-kappa-B kinase alpha/beta (Homo sapiens) (UniProt O14920+O15111); experiment: Inhibition of TNFalpha-induced IKKalpha/beta phosphorylation in human NCI-H460 cells by Western blot analysis; type: cell-based; outline: as §2
# [26] = target: Transcription factor p65 (Homo sapiens) (UniProt Q04206); experiment: Inhibition of TNFalpha-induced NF-kB p65 activation human NCI-H460 cells assessed as reduction in DNA binding ability at 5 to 10 uM by ELISA relative to control; type: cell-based
# [27] = tested on: NCI-H460; experiment: Induction of apoptosis in human NCI-H460 cells assessed as live cells at 5 uM after 24 hrs by propidium iodide/Annexin V-FITC staining based flow cytometry (reference value: 89%); type: functional
# [28] = tested on: NCI-H460; experiment: Induction of apoptosis in human NCI-H460 cells assessed as late apoptotic cells at 5 uM after 24 hrs by propidium iodide/Annexin V-FITC staining based flow cytometry (reference value: 5.4%); type: functional
# [29] = tested on: NCI-H460; experiment: Cell cycle arrest in human NCI-H460 cells assessed as accumulation at S-phase at 10 uM after 24 to 48 hrs by propidium iodide staining based flow cytometry (reference value: 54.36%); type: functional
# [30] = tested on: NCI-H460; experiment: Cell cycle arrest in human NCI-H460 cells assessed as accumulation at G1-phase at 10 uM after 24 to 48 hrs by propidium iodide staining based flow cytometry (reference value: 41.83%); type: functional
# [31] = tested on: NCI-H460; experiment: Induction of apoptosis in human NCI-H460 cells assessed as chromatin condensation after 24 hrs by Hoechst 33258 staining based fluorescence microscopic method; type: functional, cell-based; outline: as §3
# [32] = tested on: NCI-H460; experiment: Inhibition of TNFalpha-induced TAB1 protein expression in human NCI-H460 cells by Western blot analysis; type: functional, cell-based; outline: as §2
# [33] = tested on: NCI-H460; experiment: Cell cycle arrest in human NCI-H460 cells assessed as accumulation at G2-phase at 10 uM after 24 to 48 hrs by propidium iodide staining based flow cytometry (reference value: 3.82%); type: functional
# [34] = tested on: NCI-H460; experiment: Cell cycle arrest in human NCI-H460 cells assessed as accumulation at G1-phase at 5 uM after 24 to 48 hrs by propidium iodide staining based flow cytometry (reference value: 41.83%); type: functional
# [35] = tested on: NCI-H460; experiment: Induction of apoptosis in human NCI-H460 cells assessed as necrotic cells at 5 uM after 24 hrs by propidium iodide/Annexin V-FITC staining based flow cytometry (reference value: 2.8%); type: functional
# [36] = tested on: NCI-H460; experiment: Induction of apoptosis in human NCI-H460 cells after 24 hrs by propidium iodide/Annexin V-FITC staining based flow cytometry; type: functional, cell-based
# [37] = tested on: NCI-H460; experiment: Induction of apoptosis in human NCI-H460 cells assessed as necrotic cells at 10 uM after 24 hrs by propidium iodide/Annexin V-FITC staining based flow cytometry (reference value: 2.8%); type: functional
# [38] = tested on: NCI-H460; experiment: Cell cycle arrest in human NCI-H460 cells assessed as accumulation at G2-phase at 5 uM after 24 to 48 hrs by propidium iodide staining based flow cytometry (reference value: 3.82%); type: functional
# [39] = tested on: NCI-H460; experiment: Induction of apoptosis in human NCI-H460 cells assessed as early apoptotic cells at 10 uM after 24 hrs by propidium iodide/Annexin V-FITC staining based flow cytometry (reference value: 2.79%); type: functional
# Chain of Transcription factor p65 (Homo sapiens) (Q04206 whole entry): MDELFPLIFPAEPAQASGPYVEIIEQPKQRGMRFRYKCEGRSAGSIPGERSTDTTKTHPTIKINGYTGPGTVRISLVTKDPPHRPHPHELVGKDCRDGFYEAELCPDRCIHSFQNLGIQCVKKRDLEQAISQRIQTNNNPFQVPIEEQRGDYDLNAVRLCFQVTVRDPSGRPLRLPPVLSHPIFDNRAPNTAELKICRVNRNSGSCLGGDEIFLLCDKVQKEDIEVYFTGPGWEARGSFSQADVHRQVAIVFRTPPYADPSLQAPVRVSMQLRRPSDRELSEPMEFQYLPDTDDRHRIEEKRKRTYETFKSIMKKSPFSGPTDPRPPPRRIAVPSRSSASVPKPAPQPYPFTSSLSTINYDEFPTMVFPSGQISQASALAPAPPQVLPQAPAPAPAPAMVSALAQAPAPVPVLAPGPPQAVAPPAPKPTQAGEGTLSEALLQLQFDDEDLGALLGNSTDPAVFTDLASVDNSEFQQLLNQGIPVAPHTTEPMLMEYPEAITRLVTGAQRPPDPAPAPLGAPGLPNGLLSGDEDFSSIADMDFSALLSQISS
smiles,measurement,setting,value
COc1ccc(NC(=O)[C@]23CC[C@@H](C)[C@H](C)[C@H]2C2=CC[C@@H]4[C@@]5(C)CC[C@H](OC(C)=O)C(C)(C)[C@@H]5CC[C@@]4(C)[C@]2(C)CC3)cc1,IC50,[1],24.5 µM
same,Activity,[2],< 5%
same,Ratio IC50,[3],2.12
same,IC50,[4],> 50 µM
same,IC50,[5],31.1 µM
same,IC50,[6],25.2 µM
same,IC50,[7],13.7 µM
same,IC50,[8],22.6 µM
same,IC50,[9],23.8 µM
same,IC50,[10],47.1 µM
same,Ratio IC50,[11],1.92
same,IC50,[12],10.6 µM
same,IC50,[13],3.64 µM
CC(=O)O[C@H]1CC[C@]2(C)[C@H]3CC=C4[C@@H]5[C@@H](C)[C@H](C)CC[C@]5(C(=O)Nc5ccc(C)c(C)c5)CC[C@@]4(C)[C@]3(C)CC[C@H]2C1(C)C,IC50,[1],17.4 µM
same,Activity,[2],< 5%
same,Ratio IC50,[3],1.81
same,IC50,[4],> 50 µM
same,IC50,[5],12.4 µM
same,IC50,[6],15 µM
same,IC50,[7],12.2 µM
same,IC50,[8],18.9 µM
same,IC50,[9],16.6 µM
same,IC50,[10],26.2 µM
same,Ratio IC50,[11],1.51
same,IC50,[12],10.4 µM
same,IC50,[13],4.8 µM
CC(=O)O[C@H]1CC[C@]2(C)[C@H]3CC=C4[C@@H]5[C@@H](C)[C@H](C)CC[C@]5(C(=O)NCCN(C)C)CC[C@@]4(C)[C@]3(C)CC[C@H]2C1(C)C,IC50,[1],8.14 µM
same,Activity,[2],< 5%
same,Ratio IC50,[3],1.68
same,Activity,[14],40.8%
same,inhibition,[15],Dose-dependent effect
same,IC50,[4],> 50 µM
same,fold change (FC),[16],>3
same,inhibition,[17],Dose-dependent effect
same,IC50,[5],4.32 µM
same,IC50,[6],7.96 µM
same,IC50,[7],5.38 µM
same,Activity,[18],46.27%
same,inhibition,[19],Active
same,Activity,[20],14.9%
same,Activity,[21],Dose-dependent effect
same,Activity,[22],12.3%
same,IC50,[8],5.2 µM
same,Activity,[23],41.9%
same,Activity,[24],5.16%
same,inhibition,[25],Dose-dependent effect
same,fold change (FC),[26],2.3
same,Activity,[27],79.9%
same,IC50,[9],5.51 µM
same,Activity,[28],3.9%
same,Activity,[29],41.95%
same,Activity,[30],53.82%
same,IC50,[10],10.8 µM
same,Activity,[31],Dose-dependent effect
same,Ratio IC50,[11],1.33
same,inhibition,[32],Dose-dependent effect
same,Activity,[33],4.23%
same,IC50,[12],3.08 µM
same,Activity,[34],49.26%
same,Activity,[35],3.85%
same,IC50,[13],0.36 µM
same,Activity,[36],Dose-dependent effect
same,Activity,[37],5.8%
same,Activity,[38],4.46%
same,Activity,[39],47.1%
CC(=O)O[C@H]1CC[C@]2(C)[C@H]3CC=C4[C@@H]5[C@@H](C)[C@H](C)CC[C@]5(C(=O)Nc5ccc(C)cc5)CC[C@@]4(C)[C@]3(C)CC[C@H]2C1(C)C,IC50,[1],12.5 µM
same,Activity,[2],< 5%
same,Ratio IC50,[3],1.4
same,IC50,[4],> 50 µM
same,IC50,[5],10.3 µM
same,IC50,[6],13.4 µM
same,IC50,[7],11.2 µM
same,IC50,[8],13.5 µM
same,IC50,[9],10.6 µM
same,IC50,[10],20.4 µM
same,Ratio IC50,[11],1.63
same,IC50,[12],9.6 µM
same,IC50,[13],2.26 µM
